According to ChEMBL document CHEMBL1125740, “Heterocyclic quinones. 17. A new in vivo active antineoplastic drug: 6,7-bis(1-aziridinyl)-4-[[3-(N,N-dimethylamino)propyl]amino]-5,8- quinazolinedione” (J Med Chem, 1991):
Values joined by “and” are separate entries in the source; they are usually repeats but may differ in a detail not shown here. Equal entries are not always repeated.

How the values were obtained:
L1210 = assay: Inhibitory activity against L1210 cell growth; type: functional, cell-based; conditions: Mus musculus
Outline: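 L1210 cells were grown in RPMI 1640 with 2 mM glutamine and 20% heat-inactivated horse serum at 37 °C under 5% CO2. Drug was added in DMSO (0.5% final) to exponential cells seeded at 0.8×10^5 cells/mL. Coulter counts were done in triplicate at 48 h. IC50 was taken from a regression of probit % growth inhibition against log dose, from one experiment.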

P388 [1] = assay: (§1) Compound was evaluated in vivo for antitumor activity after intraperitoneal administration against P388 (1303) for change in body weight at an optimal dose of 1 mg/kg/injection; type: functional, Mus musculus
P388 [2] = assay: (§2) Compound was evaluated in vivo for antitumor activity after intraperitoneal administration against P388 (1303) for % increase in life span at an optimal dose of 1 mg/kg/injection; type: functional; conditions: Mus musculus, P388, ip
P388 [3] = assay: as §1; type: functional, Mus musculus; remark: listed apart in the source
P388 [4] = assay: (§3) Compound was evaluated in vivo for antitumor activity after intraperitoneal administration against P388 (1303) for tumor free survivors at an optimal dose of 1 mg/kg/injection; type: functional, Mus musculus
P388 [5] = assay: as §2; type: functional; conditions: Mus musculus, P388, ip; remark: listed apart in the source
P388 [6] = assay: (§4) Compound was evaluated in vivo for antitumor activity after intraperitoneal administration against P388 (1303) for mortality range at an optimal dose of 1 mg/kg/injection; type: functional, Mus musculus
P388 [7] = assay: as §4; type: functional, Mus musculus; remark: listed apart in the source
P388 [8] = assay: (§5) Compound was evaluated in vivo for antitumor activity after intraperitoneal administration against P388 (1303) for median day of death at an optimal dose of 1 mg/kg/injection; type: functional, Mus musculus
P388 [9] = assay: as §5; type: functional, Mus musculus; remark: listed apart in the source
P388 [10] = assay: Compound was evaluated in vivo for antitumor activity after intraperitoneal administration against P388/L-PAM for total dose at an optimal dose of 1 mg/kg/injection; type: functional, Mus musculus
P388 [11] = assay: as §3; type: functional, Mus musculus; remark: listed apart in the source
P388 [12] = assay: Compound was evaluated in vivo for antitumor activity after intraperitoneal administration against P388 (1303) for total dose at an optimal dose of 1 mg/kg/injection; type: functional, Mus musculus
P388 [13] = assay: Compound was evaluated in vivo for antitumor activity after intraperitoneal administration against P388 (1303) for % increase in life span at an optimal dose of 5 mg/kg/injection; type: functional; conditions: Mus musculus, P388, ip
P388 [14] = assay: (§6) Compound was evaluated in vivo for antitumor activity after intraperitoneal administration against P388/L-PAM(14) for % increase in life span at an optimal dose of 5 mg/kg/injection; type: functional; conditions: Mus musculus, P388, ip
P388 [15] = assay: (§7) Compound was evaluated in vivo for antitumor activity after intraperitoneal administration against P388/L-PAM(14) for change in body weight at an optimal dose of 5 mg/kg/injection; type: functional, Mus musculus
P388 [16] = assay: Compound was evaluated in vivo for antitumor activity after intraperitoneal administration against P388 (1303) for tumor free survivors at an optimal dose of 5 mg/kg/injection; type: functional, Mus musculus
P388 [17] = assay: Compound was evaluated in vivo for antitumor activity after intraperitoneal administration against P388/L-PAM(12 for mortality range at an optimal dose of 5 mg/kg/injection; type: functional, Mus musculus
P388 [18] = assay: Compound was evaluated in vivo for antitumor activity after intraperitoneal administration against P388/L-PAM(12) for % increase in life span at an optimal dose of 1 mg/kg/injection; type: functional; conditions: Mus musculus, P388, ip
P388 [19] = assay: Compound was evaluated in vivo for antitumor activity after intraperitoneal administration against P388 (1303) for mortality range at an optimal dose of 5 mg/kg/injection; type: functional, Mus musculus
P388 [20] = assay: (§8) Compound was evaluated in vivo for antitumor activity after intraperitoneal administration against P388/L-PAM(14) for tumor free survivors at an optimal dose of 5 mg/kg/injection; type: functional, Mus musculus
P388 [21] = assay: as §6; type: functional; conditions: Mus musculus, P388, ip; remark: listed apart in the source
P388 [22] = assay: (§9) Compound was evaluated in vivo for antitumor activity after intraperitoneal administration against P388/L-PAM(14) for mortality range at an optimal dose of 5 mg/kg/injection; type: functional, Mus musculus
P388 [23] = assay: Compound was evaluated in vivo for antitumor activity after intraperitoneal administration against P388 (1303) for median day of death at an optimal dose of 5 mg/kg/injection; type: functional, Mus musculus
P388 [24] = assay: as §8; type: functional, Mus musculus; remark: listed apart in the source
P388 [25] = assay: Compound was evaluated in vivo for antitumor activity after intraperitoneal administration against P388/L-PAM(12) for tumor free survivors at an optimal dose of 1 mg/kg/injection; type: functional, Mus musculus
P388 [26] = assay: as §7; type: functional, Mus musculus; remark: listed apart in the source
P388 [27] = assay: Compound was evaluated in vivo for antitumor activity after intraperitoneal administration against P388/L-PAM(14) for median day of death at an optimal dose of 5 mg/kg/injection; type: functional, Mus musculus
P388 [28] = assay: Compound was evaluated in vivo for antitumor activity after intraperitoneal administration against P388 (1313) for total dose at an optimal dose of 5 mg/kg/injection; type: functional, Mus musculus
P388 [29] = assay: Compound was evaluated in vivo for antitumor activity after intraperitoneal administration against P388/L-PAM(14) for total dose at an optimal dose of 5 mg/kg/injection; type: functional, Mus musculus
P388 [30] = assay: Compound was evaluated in vivo for antitumor activity after intraperitoneal administration against P388/L-PAM(12) for total dose at an optimal dose of 5 mg/kg/injection; type: functional, Mus musculus
P388 [31] = assay: as §9; type: functional, Mus musculus; remark: listed apart in the source
P388 [32] = assay: Compound was evaluated in vivo for antitumor activity after intraperitoneal administration against P388/L-PAM(12 for median day of death at an optimal dose of 1 mg/kg/injection; type: functional, Mus musculus
P388 [33] = assay: Compound was evaluated in vivo for antitumor activity after intraperitoneal administration against P388 (1303) for total dose at an optimal dose of 5 mg/kg/injection; type: functional, Mus musculus
P388 [34] = assay: Compound was evaluated in vivo for antitumor activity after intraperitoneal administration against P388 (1303) for change in body weight at an optimal dose of 5 mg/kg/injection; type: functional, Mus musculus
P388 [35] = assay: Compound was evaluated in vivo for antitumor activity after intraperitoneal administration against P388/L-PAM(12 for change in body weight at an optimal dose of 1 mg/kg/injection; type: functional, Mus musculus
Mus musculus [36] = assay: Compound was evaluated in vivo for antitumor activity against colon adenocarcinoma after injecting the compound intraperitoneally for total dose.; type: functional
Mus musculus [37] = assay: Compound was evaluated in vivo for antitumor activity against colon adenocarcinoma after injecting the compound intraperitoneally for median tumor burden; type: functional
Mus musculus [38] = assay: Compound was evaluated in vivo for antitumor activity against colon adenocarcinoma after injecting the compound intraperitoneally for percent T/C; type: functional
Mus musculus [39] = assay: Compound was evaluated in vivo for antitumor activity against colon adenocarcinoma after injecting the compound intraperitoneally for toxicity related death.; type: functional
Mus musculus [40] = assay: Compound was evaluated in vivo for antitumor activity against colon adenocarcinoma after injecting the compound intraperitoneally for optimal dose; type: functional

COC1=CC(=O)c2ncnc(NCCCn3cnc4c(N)ncnc43)c2C1=O
IC50 (L1210): > 10 µg/mL and > 24.6 µM

COC(=O)CNc1ncnc2c1C(=O)C(OC)=CC2=O
IC50 (L1210): 1.2 µg/mL and 4.26 µM

CCN(CC)CCCC(C)Nc1ncnc2c1C(=O)C(OC)=CC2=O (configuration not stated)
IC50 (L1210): 0.435 µg/mL and 1.26 µM

CN(C)CCCNc1ncnc2c1C(=O)C(N1CCCCC1)=CC2=O
IC50 (L1210): 0.406 µg/mL and 1.17 µM

COC1=CC(=O)c2ncnc(OCCOCCOCCO)c2C1=O
IC50 (L1210): > 10 µg/mL and > 29.6 µM

CCN(CC)CCCNc1ncnc2c1C(=O)C(OC)=CC2=O
IC50 (L1210): 0.393 µg/mL and 1.24 µM

COC1=CC(=O)c2ncnc(NCCN(C)C)c2C1=O
IC50 (L1210): 0.316 µg/mL and 1.14 µM

COC(=O)C(Nc1ncnc2c1C(=O)C(OC)=CC2=O)C(C)C (configuration not stated)
IC50 (L1210): 0.825 µg/mL and 2.59 µM

COc1cccc2c1C(=O)c1c(O)c3c(c(O)c1C2=O)C[C@@](O)(C(=O)CO)C[C@@H]3O[C@H]1C[C@H](N)[C@H](O)[C@H](C)O1 [DOXORUBICIN]
IC50 (L1210): 0.028 µg/mL and 48 nM

CCCC(=O)OCCNc1ncnc2c1C(=O)C(OC)=CC2=O
IC50 (L1210): 0.85 µg/mL and 2.66 µM

CCN(CC)CCNc1ncnc2c1C(=O)C(OC)=CC2=O
IC50 (L1210): 0.281 µg/mL and 898 nM

O=C1C(N2CC2)=C(N2CC2)C(=O)c2ncncc21
IC50 (L1210): 80 nM

COc1cccc2c1C(=O)c1c(O)c3c(c(O)c1C2=O)C[C@@](O)(C(C)=O)C[C@@H]3O[C@H]1C[C@H](N)[C@H](O)[C@H](C)O1 [DAUNORUBICIN]
Change in body weight (P388 [1]): 0.3 g mouse-1
ILS at 1 mg/kg (P388 [2]): 63%
Change in body weight (P388 [3]): 1.4 g mouse-1
Survivors (P388 [4]): 0
ILS at 1 mg/kg (P388 [5]): 79%
Mortality (P388 [6]): 20 days
Mortality (P388 [7]): 27 days
Median day of death (P388 [8]): 18
Median day of death (P388 [9]): 19.5
Total dose (P388 [10]): 4 mg/kg
Survivors (P388 [11]): 0
Total dose (P388 [12]): 4 mg/kg

N[C@@H](Cc1ccc(N(CCCl)CCCl)cc1)C(=O)O [MELPHALAN]
ILS at 5 mg/kg (P388 [13]): 118%
ILS at 5 mg/kg (P388 [14]): 121%
Change in body weight (P388 [15]): 0 g mouse-1
Survivors (P388 [16]): 0
Mortality (P388 [17]): 31 days
ILS at 1 mg/kg (P388 [18]): 15%
Mortality (P388 [19]): 34 days
Survivors (P388 [20]): 0
ILS at 5 mg/kg (P388 [21]): 14%
Mortality (P388 [22]): 19 days
Median day of death (P388 [23]): 24
Survivors (P388 [24]): 0
Survivors (P388 [25]): 0
Change in body weight (P388 [26]): 0.4 g mouse-1
Median day of death (P388 [27]): 16
Total dose (P388 [28]): 5 mg/kg
Total dose (P388 [29]): 5 mg/kg
Total dose (P388 [30]): 5 mg/kg
Mortality (P388 [31]): 34 days
Median day of death (P388 [32]): 15
Total dose (P388 [33]): 5 mg/kg
Change in body weight (P388 [34]): 0.1 g mouse-1
Change in body weight (P388 [35]): 0.6 g mouse-1

COC(=O)C(CC(C)C)NC(=O)C(CC(C)C)Nc1ncnc2c1C(=O)C(OC)=CC2=O (configuration not stated)
IC50 (L1210): 0.581 µg/mL and 1.3 µM

COC1=CC(=O)c2ncnc(NCCO)c2C1=O
IC50 (L1210): 1.78 µg/mL and 7.13 µM

COC1=CC(=O)c2ncnc(NCCCN(C)CCCNc3ncnc4c3C(=O)C(OC)=CC4=O)c2C1=O
IC50 (L1210): 1250 nM

O=c1[nH]cc(F)c(=O)[nH]1 [FLUOROURACIL]
Total dose (Mus musculus [36]): 140 mg/kg
Tumor burden (Mus musculus [37]): 60 mg
T/C (Mus musculus [38]): 14%
Toxicity (Mus musculus [39]): 0
Optimal dose (Mus musculus [40]): 70 mg/kg

COC1=CC(=O)c2ncnc(NCCCN(C)C)c2C1=O
IC50 (L1210): 0.501 µg/mL and 1.73 µM

CN(CCCNc1ncnc2c1C(=O)C(N1CC1)=C(N1CC1)C2=O)CCCNc1ncnc2c1C(=O)C(N1CC1)=C(N1CC1)C2=O
IC50 (L1210): 4.8 nM
